Assay results as given in paper PMC4635625 (Neuropharmacology, 2015).
Counter-ions that a name gives are not always drawn. Like-named read-outs stand apart in the source and are kept apart here.

Assays:
[1] = biological target: α6L9′Sβ2L9′SLFM/AAQA (α6β2‡) nAChR (Rattus norvegicus, UniProt P12390+P43143, L273S/L280S/L348M/R364A/R365A/R367A); experiment: cell-based; format: cell-based
[2] = biological target: α6β2‡ nAChR, TrpB (α6:W149) = Trp (Rattus norvegicus, UniProt P12390+P43143, L273S/L280S/L348M/R364A/R365A/R367A); experiment: TEVC dose-response, nonsense suppression series, Trp at TrpB; format: cell-based
Sequence of α6β2‡ nAChR, TrpB (α6:W149) = Trp (P43143 31-493 L280S): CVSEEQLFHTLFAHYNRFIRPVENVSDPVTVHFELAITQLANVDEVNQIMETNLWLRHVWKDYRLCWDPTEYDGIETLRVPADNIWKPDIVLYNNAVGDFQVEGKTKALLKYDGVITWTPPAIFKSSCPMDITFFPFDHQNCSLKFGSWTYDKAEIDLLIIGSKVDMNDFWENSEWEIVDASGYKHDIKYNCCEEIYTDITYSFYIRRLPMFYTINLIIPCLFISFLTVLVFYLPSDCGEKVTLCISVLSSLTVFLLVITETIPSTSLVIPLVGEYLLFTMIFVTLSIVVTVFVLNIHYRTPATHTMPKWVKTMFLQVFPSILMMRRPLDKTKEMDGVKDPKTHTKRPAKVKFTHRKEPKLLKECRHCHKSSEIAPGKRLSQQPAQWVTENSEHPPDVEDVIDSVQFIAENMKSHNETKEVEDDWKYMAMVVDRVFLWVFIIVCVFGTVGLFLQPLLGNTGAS
Sequence of α6β2‡ nAChR, TrpB (α6:W149) = Trp (P12390 25-500 L273S/L348M/R364A/R365A/R367A): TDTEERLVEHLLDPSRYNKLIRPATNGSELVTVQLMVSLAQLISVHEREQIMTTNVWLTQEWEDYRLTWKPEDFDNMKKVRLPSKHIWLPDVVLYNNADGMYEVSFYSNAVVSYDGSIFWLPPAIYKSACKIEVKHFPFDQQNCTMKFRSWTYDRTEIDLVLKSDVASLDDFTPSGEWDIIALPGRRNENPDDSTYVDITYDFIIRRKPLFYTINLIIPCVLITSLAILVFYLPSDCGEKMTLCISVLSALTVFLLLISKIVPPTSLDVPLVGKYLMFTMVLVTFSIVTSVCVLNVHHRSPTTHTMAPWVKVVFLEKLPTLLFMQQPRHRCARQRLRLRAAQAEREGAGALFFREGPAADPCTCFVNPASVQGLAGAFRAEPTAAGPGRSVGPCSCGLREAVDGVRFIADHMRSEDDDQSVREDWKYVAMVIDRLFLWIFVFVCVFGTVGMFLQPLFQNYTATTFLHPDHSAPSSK

[3] = biological target: α6β2‡ nAChR, TrpB (α6:W149) = 5-Me-Trp (Rattus norvegicus, UniProt P12390+P43143, L273S/L280S/L348M/R364A/R365A/R367A/W179X); experiment: TEVC dose-response, nonsense suppression, MeTrp at TrpB; format: cell-based
[4] = biological target: α6β2‡ nAChR, TrpB (α6:W149) = 4-F1Trp (Rattus norvegicus, UniProt P12390+P43143, L273S/L280S/L348M/R364A/R365A/R367A/W179X); experiment: TEVC dose-response, nonsense suppression, 4-F1Trp at TrpB; format: cell-based; details: TrpB = 4-F1Trp; 10:1 α6β2‡
[5] = biological target: α6β2‡ nAChR, TrpB (α6:W149) = 5-F1Trp (Rattus norvegicus, UniProt P12390+P43143, L273S/L280S/L348M/R364A/R365A/R367A/W179X); experiment: TEVC dose-response, nonsense suppression, 5-F1Trp at TrpB; format: cell-based
[6] = biological target: α6β2‡ nAChR, TrpB (α6:W149) = 6-F1Trp (Rattus norvegicus, UniProt P12390+P43143, L273S/L280S/L348M/R364A/R365A/R367A/W179X); experiment: TEVC dose-response, nonsense suppression, 6-F1Trp at TrpB; format: cell-based; details: TrpB = 6-F1Trp; 10:1 α6β2‡
[7] = biological target: α6β2‡ nAChR, TrpB (α6:W149) = 5-Br-Trp (Rattus norvegicus, UniProt P12390+P43143, L273S/L280S/L348M/R364A/R365A/R367A/W179X); experiment: TEVC dose-response, nonsense suppression, BrTrp at TrpB; format: cell-based
[8] = biological target: α6β2‡ nAChR, TrpB (α6:W149) = 5,7-F2Trp (Rattus norvegicus, UniProt P12390+P43143, L273S/L280S/L348M/R364A/R365A/R367A/W179X); experiment: TEVC dose-response, nonsense suppression, F2Trp at TrpB; format: cell-based
[9] = biological target: α6β2‡ nAChR, TrpB (α6:W149) = 5-CNTrp (Rattus norvegicus, UniProt P12390+P43143, L273S/L280S/L348M/R364A/R365A/R367A/W179X); experiment: TEVC dose-response, nonsense suppression, CNTrp at TrpB; format: cell-based; details: 10:1 α6β2‡
[10] = biological target: α6β2‡ nAChR, TrpB (α6:W149) = 5,6,7-F3Trp (Rattus norvegicus, UniProt P12390+P43143, L273S/L280S/L348M/R364A/R365A/R367A/W179X); experiment: TEVC dose-response, nonsense suppression, F3Trp at TrpB; format: cell-based
[11] = biological target: TrpB (α6:W149) in α6β2‡ nAChR (Rattus norvegicus, UniProt P12390+P43143, L273S/L280S/L348M/R364A/R365A/R367A); experiment: Fluorination plot; format: cell-based; details: for cation-π interaction with the indole side chain of TrpB: fluorination plot at TrpB in α6β2‡
Sequence of TrpB (α6:W149) in α6β2‡ nAChR (P43143 31-493 L280S): as the sequence (P43143 31-493 L280S) above
Sequence of TrpB (α6:W149) in α6β2‡ nAChR (P12390 25-500 L273S/L348M/R364A/R365A/R367A): as the sequence (P12390 25-500 L273S/L348M/R364A/R365A/R367A) above
Method in brief: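 Rat α6β2‡ with UAG at TrpB, 10:1 α6:β2 mRNA, coinjected with photodeprotected fluoro-Trp–tRNA (25 ng mRNA per cell) into stage V–VI Xenopus oocytes; 24–48 h at 18 °C in ND96 pH 7.5. TEVC at −60 mV, 15 s agonist pulses in Ca2+-free ND96. EC50 from Hill fits of normalized averaged data. Log fold-shift in EC50 plotted against calculated cation–fluoro-Trp binding energy.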

muscle-type nAChR = details: ref Beene et al., 2002; cited from earlier work
α4β2 nAChR = details: ref Dougherty and Van Arnam, 2014; cited from earlier work
α6β2‡ nAChR = α6β2‡ nAChR (Rattus norvegicus, UniProt P12390+P43143, L273S/L280S/L348M/R364A/R365A/R367A); format: cell-based
Sequence of α6β2‡ nAChR (P43143 31-493 L280S): as the sequence (P43143 31-493 L280S) above
Sequence of α6β2‡ nAChR (P12390 25-500 L273S/L348M/R364A/R365A/R367A): as the sequence (P12390 25-500 L273S/L348M/R364A/R365A/R367A) above

[12] = agonist panel, α6-biased population, Hill coefficient
[13] = agonist panel, α6-biased population, range of maximum currents
[14] = agonist panel, α6-biased population, holding potential −60 mV
[15] = Table 4, fold-shift in EC50 relative to Trp

Sequence of α6L9′Sβ2L9′SLFM/AAQA (α6β2‡) nAChR (P43143 31-493 L280S): as the sequence (P43143 31-493 L280S) above
Sequence of α6L9′Sβ2L9′SLFM/AAQA (α6β2‡) nAChR (P12390 25-500 L273S/L348M/R364A/R365A/R367A): as the sequence (P12390 25-500 L273S/L348M/R364A/R365A/R367A) above

SMILES: Clc1ccc(C2CC3CCC2N3)cn1 (racemic) [Epi, (±)-epibatidine]
- nH [1, 12]: 1.9 ± 0.2
- Imax [1, 13]: 0.47–2.81 µA

SMILES: CC(=O)OCC[N+](C)(C)C [ACh, Acetylcholine chloride]
- nH [1, 12]: 1.36 ± 0.03
- Imax [1, 13]: 0.28–14.9 µA
- nH ([1]; α6:β2 mRNA ratio 1:1, Hill coefficient): 1.15 ± 0.06
- Imax ([1]; α6:β2 mRNA ratio 1:1, range of maximum currents): 4.42–14.2
- nH ([1]; α6:β2 mRNA ratio 1:2, Hill coefficient): 1.23 ± 0.05
- Imax ([1]; α6:β2 mRNA ratio 1:2, range of maximum currents): 3.06–31.7
- nH ([1]; α6:β2 mRNA ratio 1:5, Hill coefficient): 0.95 ± 0.04
- Imax ([1]; α6:β2 mRNA ratio 1:5, range of maximum currents): 0.70–8.21
- nH ([1]; α6:β2 mRNA ratio 1:10, Hill coefficient): 0.83 ± 0.02
- Imax ([1]; α6:β2 mRNA ratio 1:10, range of maximum currents): 1.01–4.67
- nH ([1]; α6:β2 mRNA ratio 1:20, Hill coefficient): 0.86 ± 0.03
- Imax ([1]; α6:β2 mRNA ratio 1:20, range of maximum currents): 1.01–10.9
- nH ([1]; α6:β2 mRNA ratio 2:1, Hill coefficient): 1.14 ± 0.03
- Imax ([1]; α6:β2 mRNA ratio 2:1, range of maximum currents): 0.94–79.5
- nH ([1]; α6:β2 mRNA ratio 5:1, Hill coefficient): 1.17 ± 0.04
- Imax ([1]; α6:β2 mRNA ratio 5:1, range of maximum currents): 0.70–79.9
- nH ([1]; α6:β2 mRNA ratio 10:1, Hill coefficient): 1.17 ± 0.04
- Imax ([1]; α6:β2 mRNA ratio 10:1, range of maximum currents): 4.85–70.7
- nH ([1]; α6:β2 mRNA ratio 20:1, Hill coefficient): 1.64 ± 0.05
- Imax ([1]; α6:β2 mRNA ratio 20:1, range of maximum currents): 0.25–1.44
- nH ([1]; α6:β2 mRNA ratio 50:1, Hill coefficient): 1.17 ± 0.03
- Imax ([1]; α6:β2 mRNA ratio 50:1, range of maximum currents): 8.25–57.3
- currents in response to acetylcholine ([1]; α6L9′Sβ2L9′SLFM/AAQA in oocytes): greater than 1 µA
- Imax ([2]; 10:1 α6β2‡): 0.28–14.9 uA
- nH ([2]; 10:1 α6β2‡): 1.36 ± 0.03
- Imax ([3]; 10:1 α6β2‡): 0.19–19.4 uA
- nH ([3]; 10:1 α6β2‡): 1.18 ± 0.02
- Imax [4]: 0.71–6.92 uA
- nH ([5]; TrpB = 5-F1Trp, 10:1 α6β2‡): 1.37 ± 0.03
- Imax [6]: 0.18–4.28 uA
- nH [6]: 1.30 ± 0.04
- Imax ([7]; 10:1 α6β2‡): 0.22–15.1 uA
- nH ([7]; 10:1 α6β2‡): 1.32 ± 0.04
- Imax ([8]; 10:1 α6β2‡): 0.76–9.33 uA
- nH ([8]; 10:1 α6β2‡): 1.43 ± 0.02
- Imax [9]: 0.31–13.3 uA
- Imax ([10]; 10:1 α6β2‡): 0.09–1.94 uA
- nH ([10]; 10:1 α6β2‡): 1.04 ± 0.03
- slope of linear trend of fluorination plot ([11]; 10:1 α6β2‡, trend excludes 5-CNTrp and 4-F1Trp): −0.10
- cation-π interaction with the indole side chain of TrpB [11]: strong cation-π interaction
- cation-π interaction (muscle-type nAChR): does
- cation-π interaction to TrpB (α4β2 nAChR): strong cation-π interaction

SMILES: C[N+](C)(C)CCOC(N)=O.[Cl-] [CCh, carbamylcholine chloride]
- EC50 [1, 14]: 1360 ± 50 nM
- nH [1, 12]: 1.12 ± 0.04
- Imax [1, 13]: 3.63–52.5 µA

SMILES: C[N+](C)(C)CCO [Ch, choline chloride]
- Imax [1]: 2.08–15.4 µA
- nH [1]: 1.32 ± 0.05
- EC50 ([1]; EC50): 159000 ± 7000 nM
- Eff (α6β2‡ nAChR): 0.33 ± 0.02

SMILES: O=c1cccc2n1C[C@@H]1CNC[C@H]2C1 [Cyt, cytisine]
- Imax [1]: 0.57–31.9 µA
- nH [1]: 1.31 ± 0.05
- potency (EC50) relative to ACh [1]: slightly more potent
- EC50 ([1]; EC50): 27 ± 1 nM
- Eff (α6β2‡ nAChR): 0.28 ± 0.01

SMILES: CN1CCC[C@H]1c1cccnc1 [Nic, (−)-nicotine tartrate]
- Imax [1]: 9.48–54.4 µA
- nH [1]: 1.38 ± 0.05
- Eff (α6β2‡ nAChR): 0.49 ± 0.03
- Imax ([2]; Table 4): 0.09–5.8 µA
- nH ([2]; Table 4): 1.43 ± 0.06
- Imax ([3]; Table 4): 0.31–3.95 µA
- nH ([3]; Table 4): 1.36 ± 0.05
- Imax ([5]; Table 4, TrpB = F1Trp): 0.07–2.06 µA
- nH ([5]; Table 4, TrpB = F1Trp): 1.39 ± 0.06
- Imax ([7]; Table 4): 0.08–5.65 µA
- nH ([7]; Table 4): 1.42 ± 0.04
- Imax ([8]; Table 4): 0.32–2.13 µA
- nH ([8]; Table 4): 1.30 ± 0.06
- Imax ([10]; Table 4): 0.05–1.05 µA
- nH ([10]; Table 4): 1.28 ± 0.03
- cation-π interaction with the indole side chain of TrpB [11]: do not make cation-π interactions
- cation-π interaction to TrpB (α4β2 nAChR): strong cation-π interaction

SMILES: C1=C(/c2cncnc2)CCCNCC/1 [TC299]
- EC50 [1, 14]: 71 ± 3 nM
- nH [1, 12]: 0.99 ± 0.04
- Imax [1, 13]: 1.73–21.9 µA
- EC50 ([2]; Table 4): 93 ± 4 nM
- Imax ([2]; Table 4): 0.33–3.78 µA
- nH ([2]; Table 4): 1.09 ± 0.04
- Fold [2, 15]: 1
- EC50 ([3]; Table 4): 73 ± 4 nM
- Imax ([3]; Table 4): 0.15–2.35 µA
- nH ([3]; Table 4): 0.92 ± 0.03
- Fold [3, 15]: 0.78
- EC50 ([5]; Table 4, TrpB = F1Trp): 220 ± 10 nM
- Imax ([5]; Table 4, TrpB = F1Trp): 0.27–3.49 µA
- nH ([5]; Table 4, TrpB = F1Trp): 1.01 ± 0.04
- Fold ([5]; Table 4, fold-shift in EC50 relative to Trp, TrpB = F1Trp): 2.37
- EC50 ([7]; Table 4): 250 ± 8 nM
- Imax ([7]; Table 4): 0.1–7.71 µA
- nH ([7]; Table 4): 1.01 ± 0.03
- Fold [7, 15]: 2.69
- EC50 ([8]; Table 4): 138 ± 6 nM
- Imax ([8]; Table 4): 0.06–1.87 µA
- nH ([8]; Table 4): 0.98 ± 0.04
- Fold [8, 15]: 1.48
- EC50 ([10]; Table 4): 630 ± 30 nM
- Imax ([10]; Table 4): 0.05–0.28 µA
- nH ([10]; Table 4): 0.90 ± 0.03
- Fold [10, 15]: 6.77

SMILES: c1cnc2cc3c(cc2n1)[C@@H]1CNC[C@H]3C1 [Var, varenicline]
- EC50 ([1]; EC50, agonist panel, α6-biased population, holding potential −60 mV): 31 ± 3 nM
- potency (EC50) relative to ACh ([1]; agonist panel at α6β2‡, in words): slightly more potent
- nH [1, 12]: 1.08 ± 0.08
- Imax [1, 13]: 0.51–12.1 µA
